# Experimental data published in ChEMBL document CHEMBL3085643, “Synthesis and evaluation in monkey of [(18)F]4-fluoro-N-methyl-N-(4-(6-(methylamino)pyrimidin-4-yl)thiazol-2-yl)benzamide ([(18)F]FIMX): a promising radioligand for PET imaging of brain metabotropic glutamate receptor 1 (mGluR1)” (J Med Chem, 2013).
# Assays:
# [1] = system: Brain; experiment: Biodistribution in iv dosed rhesus monkey brain measured at 90 mins by PET analysis relative to control; assay type: ADME, organism-based, Macaca mulatta; details: in vivo, 1.5 h
# In short: (§1)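 Baseline scans in rhesus monkey given the [18F] radioligand i.v. (4.6–6.58 mCi; specific activity 1.67–4.18 Ci/μmol at injection). Ketamine 10 mg/kg i.m. induction, then 1.6% isoflurane/98.4% O2, with the head in a stereotaxic frame. microPET Focus 220 scanning for 120 min in 33 frames (30 s–5 min). Regional uptake, including isocontour-delineated cerebellar grey matter, expressed as SUV.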
# [2] = system: Plasma; experiment: Biodistribution in rhesus monkey plasma at 5.24 mCi, iv measured at 31 mins by radio-HPLC analysis; assay type: ADME, organism-based, Macaca mulatta; details: in vivo
# In short: (§2)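 Single rhesus monkey (7.0 kg) given the radioligand iv (5.24 mCi; 1.4 nmol/kg). Venous blood drawn at 10, 30, 60 and 120 min. Separated plasma analysed by radio-HPLC on a C18 radial-compression column, eluted at 2.0 mL/min with MeOH:H₂O:Et₃N (65:35:0.1). Parent and radiometabolites given as percent of plasma radioactivity; blood-component radioactivity expressed as SUV; decay-corrected.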
# [3] = system: Plasma; experiment: Biodistribution in rhesus monkey plasma assessed as radiometabolite [18F]-A level at 5.24 mCi, iv after 60 mins by radio-HPLC analysis; assay type: ADME, organism-based, Macaca mulatta; details: in vivo, 1 h; in short: as §2
# [4] = system: Blood; experiment: Biodistribution in rhesus monkey whole blood at 5.24 mCi, iv up to 150 mins by radio-HPLC analysis; assay type: ADME, organism-based, Macaca mulatta; details: in vivo, 2 h, in the assay text read “120 mins” for “150 mins”
# In short: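 Venous blood sampled after iv injection of radioligand (5.24 mCi; 1.4 nmol/kg) in one 7.0 kg rhesus monkey. Whole-blood radioactivity was gamma-counted, decay-corrected and expressed as SUV.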
# [5] = Biodistribution in iv dosed rhesus monkey cerebellum measured at 12 mins by PET analysis; assay type: ADME, organism-based, Macaca mulatta; details: in vivo, 0.2 h
# In short: (§3)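 Baseline brain PET in rhesus monkey: radioligand given intravenously (4.6–6.58 mCi; specific activity 1.67–4.18 Ci/μmol at injection). Ketamine induction (10 mg/kg, i.m.), then 1.6% isoflurane in O₂; head held in a stereotaxic frame. Scan run 120 min in 33 frames (30 s–5 min). Regional uptake taken from regions of interest, cerebellar grey matter delineated by isocontour, expressed as SUV; decay-corrected.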
# [6] = system: Plasma; experiment: Biodistribution in rhesus monkey plasma assessed as radiometabolite [18F]-E level at 5.24 mCi, iv after 60 mins by radio-HPLC analysis; assay type: ADME, organism-based, Macaca mulatta; details: in vivo, 1 h; in short: as §2
# [7] = Octanol-sodium phosphate buffer distribution coefficient, log D of the compound at pH 7.4; assay type: physicochemical
# In short: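 Measured LogD of the [18F]-labelled compound: distribution between n-octanol and 0.15 M sodium phosphate buffer, pH 7.4; n = 6.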
# [8] = Biodistribution in iv dosed rhesus monkey cerebellum measured at 90 mins by PET analysis; assay type: ADME, organism-based, Macaca mulatta; details: in vivo, 1.5 h; in short: as §3
# [9] = system: Plasma; experiment: Biodistribution in rhesus monkey plasma at 5.24 mCi, iv after 60 mins by radio-HPLC analysis; assay type: ADME, organism-based, Macaca mulatta; details: in vivo, 1 h; in short: as §2
# [10] = system: Plasma; experiment: Biodistribution in rhesus monkey plasma assessed as radiometabolite [18F]-C level at 5.24 mCi, iv after 60 mins by radio-HPLC analysis; assay type: ADME, organism-based, Macaca mulatta; details: in vivo, 1 h; in short: as §2
# [11] = Biodistribution in iv dosed rhesus monkey skull by PET analysis; assay type: ADME, organism-based, Macaca mulatta; details: in vivo; in short: as §3
# [12] = system: Brain; experiment: Biodistribution in iv dosed rhesus monkey brain measured up to 120 mins by PET analysis; assay type: ADME, organism-based, Macaca mulatta; details: in vivo, 2 h; in short: as §1
# [13] = Biodistribution in iv dosed rhesus monkey thalamus by PET analysis; assay type: ADME, organism-based, Macaca mulatta; details: in vivo; in short: as §3
# [14] = Biodistribution in iv dosed rhesus monkey anterior cingulate by PET analysis; assay type: ADME, organism-based, Macaca mulatta; details: in vivo; in short: as §1
# [15] = Biodistribution in iv dosed rhesus monkey putamen by PET analysis; assay type: ADME, organism-based, Macaca mulatta; details: in vivo; in short: as §3
# [16] = Fraction unbound in human plasma by radio-HPLC analysis; assay type: ADME, cell-free
# [17] = system: Plasma; experiment: Biodistribution in rhesus monkey plasma assessed as radiometabolite [18F]-B level at 5.24 mCi, iv after 60 mins by radio-HPLC analysis; assay type: ADME, organism-based, Macaca mulatta; details: in vivo, 1 h; in short: as §2
# [18] = system: Hippocampus; experiment: Biodistribution in iv dosed rhesus monkey hippocampus by PET analysis; assay type: ADME, organism-based, Macaca mulatta; details: in vivo; in short: as §3
# [19] = Fraction unbound in rhesus monkey plasma by radio-HPLC analysis; assay type: ADME, cell-free, Macaca mulatta
# [20] = Metabolic stability in rhesus monkey whole blood assessed as compound remaining after 30 mins by radio-HPLC analysis; assay type: ADME, tissue-based, Macaca mulatta; details: read-out: Stability
# In short: (§4)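 Radioligand incubated in rhesus monkey whole blood or plasma at room temperature for at least 30 min. Blood lysed with water for 30 s; samples deproteinized with MeCN and spun at 10,000 g. Supernatants analysed by radio-HPLC; precipitates counted to give extraction efficiency. Percent unchanged parent divided by radiochemical purity.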
# [21] = system: Plasma; experiment: Biodistribution in rhesus monkey plasma at 5.24 mCi, iv after 2 hrs by radio-HPLC analysis; assay type: ADME, organism-based, Macaca mulatta; details: in vivo; in short: as §2
# [22] = system: Brain; experiment: Biodistribution in iv dosed rhesus monkey brain administered 30 mins prior to mGluR1 antagonist JNJ-16259685-challenge by PET analysis; assay type: organism-based, Macaca mulatta; details: in vivo, 0.5 h
# In short: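 Displacement challenge in a second rhesus monkey: JNJ-16259685 (3 mg/kg) given i.v. 30 min after the i.v. [18F] radioligand injection. Anesthesia was ketamine 10 mg/kg i.m. then 1.6% isoflurane. The brain was scanned with microPET for 120 min in 33 frames, and regional radioactivity expressed as SUV.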
# [23] = Biodistribution in iv dosed rhesus monkey cerebellum measured at 2 hrs by PET analysis; assay type: ADME, organism-based, Macaca mulatta; details: in vivo; in short: as §3
# [24] = Metabolic stability in rhesus monkey plasma assessed as compound remaining after 30 mins by radio-HPLC analysis; assay type: ADME, cell-free, Macaca mulatta; details: read-out: Stability; in short: as §4
# [25] = Biodistribution in iv dosed rhesus monkey frontal cortex by PET analysis; assay type: ADME, organism-based, Macaca mulatta; details: in vivo; in short: as §3
# [26] = system: Brain; experiment: Biodistribution in iv dosed rhesus monkey brain administered 30 mins prior to […]-challenge by PET analysis; assay type: ADME, organism-based, Macaca mulatta; details: in vivo, 0.5 h, in the assay text read “mGluR5 ligand” for “mGluR1 ligand”
# In short: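 Third rhesus monkey (8.1 kg): the mGluR5-selective ligand MTEP (5 mg/kg) given i.v. 30 min after the i.v. [18F] radioligand. Anesthesia was ketamine then isoflurane, with the head in a stereotaxic frame. A 120-min microPET acquisition in 33 frames was run, and regional washout expressed as SUV.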
# [27] = system: Brain; experiment: Biodistribution in iv dosed rhesus monkey brain administered 5 mins post mGluR1 antagonist JNJ-16259685-challenge by PET analysis; assay type: organism-based, Macaca mulatta; details: in vivo
# In short: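 Receptor preblock in the baseline monkey on a separate day: JNJ-16259685 (3 mg/kg) given i.v. 5 min before the i.v. [18F] radioligand (4.6–6.58 mCi). Under ketamine/isoflurane anesthesia in a stereotaxic frame, the brain was scanned with microPET for 120 min in 33 frames. Regional time–activity curves expressed as SUV.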
# [28] = system: Plasma; experiment: Biodistribution in rhesus monkey plasma assessed as radiometabolite [18F]-D level at 5.24 mCi, iv after 60 mins by radio-HPLC analysis; assay type: ADME, organism-based, Macaca mulatta; details: in vivo, 1 h; in short: as §2
smiles,measurement,setting,value
CC(C)Nc1cc(-c2csc(N(C)C(=O)c3ccc([18F])cc3)n2)ncn1,Drug uptake,[1],17%
CNc1cc(-c2csc(N(C)C(=O)c3ccc([18F])cc3)n2)ncn1,Drug uptake,[2],31%
same,Drug uptake,[3],19%
same,Drug uptake,[4],Active
same,SUV,[5],5.3
same,Drug uptake,[6],21%
same,logD,[7],2.52
same,SUV,[8],3.32
same,Drug uptake,[9],26%
same,Drug uptake,[10],10%
same,Drug uptake,[11],Not Active
same,Drug uptake,[12],Active
same,SUV,[13],2.9
same,SUV,[14],2.4
same,SUV,[15],2.5
same,fraction unbound,[16],0.0114
same,Drug uptake,[17],23%
same,SUV,[18],2.5
same,fraction unbound,[19],0.0123
same,remaining at 0.5 h,[20],98.1%
same,Drug uptake,[21],Active
same,Drug uptake,[22],Active
same,SUV,[23],2.8
same,remaining at 0.5 h,[24],98.9%
same,SUV,[25],2.7
same,Drug uptake,[26],Active
same,Drug uptake,[27],Active
same,Drug uptake,[28],1%
